Data set [1] relates to Mycobacterium tuberculosis. Kind of data set: Antitubercular activity against log phase culture of Mycobacterium tuberculosis H37Rv ATCC 27294 by agar dilution method. Type of data set: functional. The method in brief: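 H37Rv (ATCC27294) was tested by agar dilution, with the compound serially diluted from 50 to 0.78 in duplicate. MIC was taken as the lowest concentration giving complete growth inhibition.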
In general terms: Agar dilution tests growth on a series of plates holding different concentrations.

A short description of data set [2]: Cytotoxicity against HEK293T cells assessed as cellular growth at 25 uM by MTT assay. Type of data set: cell-based, HEK-293T. The settings on record: human, read-out: Activity. Put shortly:
(§1)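 HEK293T cells were exposed to compound at 25 and 100 and read out by MTT assay.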

The test system of data set [3] is Mycobacterium tuberculosis. As to the kind of experiment: Ratio of nitazoxanide MIC to compound MIC for log phase culture of Mycobacterium tuberculosis H37Rv ATCC 27294. Type of data set: functional.
Data set [4] can be described thus: Cytotoxicity against HEK293T cells assessed as cellular growth at 100 uM by MTT assay. The data set is classed as cell-based, HEK-293T. The settings on record: human, read-out: Activity. The method in brief: as §1
The subject of data set [5] is Mycobacterium tuberculosis. Kind of data set: Antitubercular activity against non-culturable Mycobacterium tuberculosis assessed as reduction in dormant cell viability at 10 ug/mL measured for 7 days by MPN assay. The data set is classed as functional, organism-based. Put shortly:
(§2)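 Bacilli were grown in potassium-deficient Sauton's medium with ADC and 0.05% Tween-80 at 37 °C and 200 rpm. Dormancy was confirmed by failure to form colonies on agar-solidified Sauton's. Non-culturable cells were washed and exposed to compound for 7 days, then resuscitated in liquid Sauton's alongside untreated cells. Recovered cell concentration was estimated by Most Probable Number assay with statistical treatment.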

A short description of data set [6]: Therapeutic index, ratio of cytotoxicity against HEK293T cells to MIC for log phase culture of Mycobacterium tuberculosis H37Rv ATCC 27294. Type of data set: cell-based, HEK-293T. The note with it: human, read-out: TI.
The test system of data set [7] is Mycobacterium tuberculosis. Kind of data set: Antitubercular activity against non-culturable Mycobacterium tuberculosis assessed as log reduction in dormant cell viability at 10 ug/mL measured for 7 days by MPN assay relative to control. The data set is classed as functional. Put shortly: as §2

As usually defined, the MIC is the least concentration at which growth counts as inhibited. Read a low MIC as inhibition by little substance.

In brackets after ≈: the same amount, converted by molar mass. Activity calls are given as the source filed them. No cut-off for these calls is given here.

`O=C(Oc1c(C(=O)Nc2ncc([N+](=O)[O-])s2)cc([N+](=O)[O-])cc1[N+](=O)[O-])c1ccccc1` registered an MIC in data set [1] of more than 109 µM.

With `CC(=O)Oc1ccc(Cl)cc1C(=O)Nc1ncc([N+](=O)[O-])s1`, in data set [2], the viability at 25 µM was determined as 59.5%. It took 18.3 µM (≈ 6.25 µg/mL) to inhibit growth in data set [1] (MIC). In addition, the Ratio in data set [3] worked out at 8.9. Moreover, the viability at 100 µM in data set [4] amounted to 31.1%.

Turning to `CO[C@H]1/C=C/O[C@@]2(C)Oc3c(C)c(O)c4c(O)c(c(/C=N/N5CCN(C)CC5)c(O)c4c3C2=O)NC(=O)/C(C)=C\C=C\[C@H](C)[C@H](O)[C@@H](C)[C@@H](O)[C@@H](C)[C@H](OC(C)=O)[C@@H]1C` [RIFAMPIN], 0.48 µM (≈ 0.395 µg/mL) was the least that counted as inhibitory in data set [1] (MIC). In addition, the outcome in data set [5] was Active.

`CC(=O)Oc1cc(Cl)ccc1C(=O)Nc1ncc([N+](=O)[O-])s1`: in data set [2], the viability at 25 µM came to 100%. The same molecule had an MIC in data set [1] of 36.6 µM (≈ 12.5 µg/mL). Also, the Ratio in data set [3] came out at 4.4. In addition, in data set [4], the viability at 100 µM is 83.5%.

For the molecule `O=C(Nc1ncc([N+](=O)[O-])s1)c1ccc(-c2ccc(Cl)cc2)o1`, the viability at 25 µM in data set [2] was found to be 75%. Moreover, it took 17.9 µM (≈ 6.25 µg/mL) to inhibit growth in data set [1] (MIC). For the same molecule, in data set [4], the viability at 100 µM turned out to be 74.1%.

With `COc1ccc(O)c(C(=O)Nc2ncc([N+](=O)[O-])s2)c1`, the viability at 25 µM in data set [2] amounted to 100%. In data set [1], this molecule gave an MIC of 84.7 µM (≈ 25 µg/mL). The viability at 100 µM in data set [4] turned out to be 100%.

Take `O=C(Nc1ncc([N+](=O)[O-])s1)c1ccc([N+](=O)[O-])o1`: in data set [2], the viability at 25 µM is 87.4%. The MIC in data set [1] is 5.48 µM (≈ 1.56 µg/mL). Moreover, in data set [6], the selectivity ratio is more than 20. Besides, the FC in data set [7] is 1. Besides, in data set [3], the Ratio is given as 29. Also, the viability at 100 µM in data set [4] amounted to 67.3%.

Consider `O=C(Nc1nc2ccc([N+](=O)[O-])cc2s1)c1ccc([N+](=O)[O-])o1`, for which the viability at 25 µM in data set [2] amounted to 100%. In data set [1], this molecule had an MIC of 150 µM (≈ 50 µg/mL). In addition, the FC in data set [7] is on record as 1. Further, the viability at 100 µM in data set [4] stood at 43.3%.

On to `COc1ccc(OC(=O)c2ccccc2)c(C(=O)Nc2ncc([N+](=O)[O-])s2)c1`, for which the viability at 25 µM in data set [2] was found to be 100%. This molecule gave an MIC in data set [1] of 15.6 µM (≈ 6.25 µg/mL). Also, the viability at 100 µM in data set [4] worked out at 67.6%.

For the molecule `Cc1ccc(-c2ccc(C(=O)Nc3ncc([N+](=O)[O-])s3)o2)cc1`, the viability at 25 µM in data set [2] worked out at 94.1%. Further, in data set [1], the MIC is 19 µM (≈ 6.25 µg/mL). For the same molecule, the viability at 100 µM in data set [4] stood at 91.5%.

For `O=C(Nc1ncc([N+](=O)[O-])s1)c1ccc(-c2ccc([N+](=O)[O-])cc2)o1`, in data set [2], the viability at 25 µM stood at 88.4%. The molecule also gave an MIC in data set [1] of 17.3 µM (≈ 6.25 µg/mL). In data set [4], the viability at 100 µM is 79.2%.

For the molecule `O=C(Oc1ccc(Cl)cc1C(=O)Nc1ncc([N+](=O)[O-])s1)c1ccccc1`, the viability at 25 µM in data set [2] stood at 72.2%. The molecule further returned an MIC in data set [1] of 15.5 µM (≈ 6.25 µg/mL). Further, the viability at 100 µM in data set [4] was 23.7%.

`CC(C)c1cc(C(=O)Nc2ncc([N+](=O)[O-])s2)c(O)c(C(C)C)c1`: the viability at 25 µM in data set [2] came to 29.4%. The MIC in data set [1] was determined as 17.9 µM (≈ 6.25 µg/mL). Moreover, the viability at 100 µM in data set [4] is 7.1%.

Turning to `O=C(Nc1ncc([N+](=O)[O-])s1)c1ccc(-c2ccc(Br)cc2)o1`, in data set [2], the viability at 25 µM was 89.1%. The molecule also returned an MIC in data set [1] of 31.7 µM (≈ 12.5 µg/mL). The viability at 100 µM in data set [4] stood at 70.3%.

Turning to `CC(=O)Oc1c(C(=O)Nc2ncc([N+](=O)[O-])s2)cc(C(C)C)cc1C(C)C`, the viability at 25 µM in data set [2] was determined as 45.9%. This molecule also came in with an MIC in data set [1] of 63.9 µM (≈ 25 µg/mL). In data set [3], the Ratio worked out at 2.54. The viability at 100 µM in data set [4] was determined as 20.6%.

For `COOc1ccc(-c2ccc(C(=O)Nc3ncc([N+](=O)[O-])s3)o2)cc1`, the viability at 25 µM in data set [2] turned out to be 100%. The molecule also returned an MIC in data set [1] of 72.4 µM (≈ 26.2 µg/mL). For the same molecule, in data set [4], the viability at 100 µM turned out to be 95.7%.

As to `O=C(Nc1ncc([N+](=O)[O-])s1)c1cc(Cl)ccc1O`, in data set [2], the viability at 25 µM came to 100%. Besides, the minimal inhibitory concentration (MIC) in data set [1] turned out to be 20.9 µM (≈ 6.25 µg/mL). For the same molecule, the viability at 100 µM in data set [4] stood at 63%.

In the case of `O=C(Oc1cc(Cl)ccc1C(=O)Nc1ncc([N+](=O)[O-])s1)c1ccccc1`, in data set [1], the MIC was more than 124 µM.

`O=C(Nc1ncc([N+](=O)[O-])s1)c1cccs1` [TENONITROZOLE]: the viability at 25 µM in data set [2] came to 100%. In data set [1], the lowest concentration to inhibit growth (MIC) was 24.5 µM (≈ 6.25 µg/mL). Moreover, the viability at 100 µM in data set [4] was determined as 93.4%.

As for `O=C(Oc1c(Cl)cc(Cl)cc1C(=O)Nc1ncc([N+](=O)[O-])s1)c1ccccc1`, the viability at 25 µM in data set [2] worked out at 100%. This molecule displayed an MIC in data set [1] of 28.5 µM (≈ 12.5 µg/mL). For the same molecule, the viability at 100 µM in data set [4] came to 61.6%.

In the case of `CC(=O)Oc1c(Cl)cc(Cl)cc1C(=O)Nc1ncc([N+](=O)[O-])s1`, in data set [2], the viability at 25 µM came out at 100%. In data set [1], inhibition of growth (MIC) required 66.5 µM (≈ 25 µg/mL). Further, the Ratio in data set [3] is recorded as 2.44. In data set [4], the viability at 100 µM is 95.1%.

`O=C(Nc1ncc([N+](=O)[O-])s1)c1cc(Cl)cc(Cl)c1O`: the viability at 25 µM in data set [2] was 100%. This molecule also had an MIC in data set [1] of 74.8 µM (≈ 25 µg/mL). In addition, the viability at 100 µM in data set [4] turned out to be 23.5%.

In turn, `O=C(Nc1ncc([N+](=O)[O-])s1)c1ccco1` displayed an MIC in data set [1] of 206 µM (≈ 49.2 µg/mL).

On to `O=C(Nc1ncc([N+](=O)[O-])s1)c1ccc([N+](=O)[O-])s1`, for which, in data set [2], the viability at 25 µM was found to be 100%. In addition, inhibition of growth in data set [1] (MIC) required 20.8 µM (≈ 6.25 µg/mL). Further, the viability at 100 µM in data set [4] was 35.9%.

For the molecule `O=C(Nc1ncc([N+](=O)[O-])s1)c1ccc(Cl)cc1O`, the MIC in data set [1] was more than 167 µM.

`CC(=O)Oc1ccccc1C(=O)Nc1ncc([N+](=O)[O-])s1` [NITAZOXANIDE] registered an MIC in data set [1] of 163 µM (≈ 50 µg/mL).

In turn, `NNC(=O)c1ccncc1` [ISONIAZID] registered an MIC in data set [1] of 0.72 µM (≈ 0.0987 µg/mL). For the same molecule, in data set [5], the outcome was Active.

In data set [1], `CC(C)c1cc(C(=O)Nc2ncc([N+](=O)[O-])s2)c(OC(=O)c2ccccc2)c(C(C)C)c1` came in with an MIC of more than 110 µM.

Regarding `COc1ccc(OC(C)=O)c(C(=O)Nc2ncc([N+](=O)[O-])s2)c1`, in data set [2], the viability at 25 µM came to 100%. In addition, the MIC in data set [1] worked out at 74.1 µM (≈ 25 µg/mL). Further, the Ratio in data set [3] worked out at 2.19. In data set [4], the viability at 100 µM is 94.1%.
